# Screening results as filed in PubChem BioAssay.
# Rows were chosen to be rich in hits. Some 5.8% of all compounds tested hit in one or more screens of this group.
# Pf Dd2 growth: inhibitors of Plasmodium falciparum Dd2 growth | AID 1159554 | actives 2.3% (n = 94,000) | P. falciparum Dd2 growth, SYBR Green, 72 h; hits give low values | activity change, % at 10 µM; in the data active = activity change below about -80%; inconclusive = no clear call, values can overlap the other calls
# IDH1 mut inh: blocks human IDH1 R132H reductase activity; actives 0.18% (n = 70,000); inhibition, % at 10 µM; diaphorase/resazurin fluorescence, 60 min; O75874; AID 624101; in the data active = inhibition above about 34%; inconclusive = no clear call, values can overlap the other calls; inactive = below about 11%;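 also: 0% = DMSO and 100% = no enzyme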
# Target sequence (O75874 whole entry R132H): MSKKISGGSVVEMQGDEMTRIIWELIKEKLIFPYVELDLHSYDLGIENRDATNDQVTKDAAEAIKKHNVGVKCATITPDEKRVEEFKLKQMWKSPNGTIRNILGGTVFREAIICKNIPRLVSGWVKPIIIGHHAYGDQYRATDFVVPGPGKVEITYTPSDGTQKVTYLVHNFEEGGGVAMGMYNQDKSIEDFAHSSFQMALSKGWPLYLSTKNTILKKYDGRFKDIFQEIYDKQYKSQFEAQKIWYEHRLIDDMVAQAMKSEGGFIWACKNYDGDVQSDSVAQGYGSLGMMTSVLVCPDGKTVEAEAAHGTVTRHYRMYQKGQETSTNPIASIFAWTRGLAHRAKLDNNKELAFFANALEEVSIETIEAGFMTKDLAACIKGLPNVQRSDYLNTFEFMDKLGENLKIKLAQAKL
# T cruzi growth-1: inhibitors of T. cruzi proliferation; T. cruzi beta-gal in NIH3T3, GalScreen luminescence, 90 h; inhibition, % at 8.34 µM; actives 5.9% (n = 77,000); AID 624255;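 active = mean inhibition above about 93%, with at least 55% of replicates each passing it, limit read from the data, passing the limit was not always enough; inconclusive = only one of those two conditions holds; inactive = neither condition holds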
# GASC1 inh: inhibitors of human demethylase GASC-1 KDM4C | inhibition, % at 12.5 µM | actives 0.15% (n = 96,000) | GST-KDM4C 2-372, H3K9me3 peptide, LANCE TR-FRET | Q9H3R0;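 active = mean replicate inhibition above about 25%, with at least 55% of replicates also reaching it, limit read from the data, passing the limit was not always enough; inconclusive = only one of those two conditions met; inactive = neither condition met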
# Target sequence (Q9H3R0 2-372 limits assumed): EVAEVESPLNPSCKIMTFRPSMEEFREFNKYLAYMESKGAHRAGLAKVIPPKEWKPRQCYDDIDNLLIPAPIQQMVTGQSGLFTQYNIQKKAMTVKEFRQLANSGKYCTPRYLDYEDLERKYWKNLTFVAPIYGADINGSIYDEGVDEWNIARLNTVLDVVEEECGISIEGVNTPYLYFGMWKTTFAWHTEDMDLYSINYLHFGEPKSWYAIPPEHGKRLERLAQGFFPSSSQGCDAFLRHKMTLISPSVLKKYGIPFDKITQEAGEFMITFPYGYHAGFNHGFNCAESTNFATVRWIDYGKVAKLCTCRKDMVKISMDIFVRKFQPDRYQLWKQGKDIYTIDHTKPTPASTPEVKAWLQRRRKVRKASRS
#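 material = GST-tagged GASC-1 (JMJD2C) catalytic fragment, aa 2-372 | amount = enzyme final amount 10 nM | medium = HEPES buffer, pH 7.5, plus ascorbate | also added = H3K9me3 peptide substrate, Fe(II), 2-oxoglutarate | dosing = single dose | times = 30 min demethylation and 1 h detection at room temperature | detection = LANCE TR-FRET | read-out basis = Fall in 671/618 emission ratio as inhibition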
# T cruzi growth-2: inhibitors of T. cruzi proliferation | shares compounds with T cruzi growth-1 | T. cruzi beta-gal in NIH3T3, GalScreen luminescence, 90 h | inhibition, % at 8.35 µM | actives 72% (n = 5,600);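 active = mean replicate inhibition above about 95% and at least 55% of replicates individually reaching it, limit read from the data; inconclusive = only one of the two criteria is met; inactive = neither criterion is met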
# T cruzi growth-3: Trypanosoma cruzi proliferation inhibition; shares compounds with T cruzi growth-1; T. cruzi beta-gal in NIH3T3, GalScreen luminescence, 90 h; inhibition, % at 2.09 µM; actives 21% (n = 5,600);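 active = mean inhibition above about 95%, with at least 55% of replicates also reaching it, limit read from the data; inconclusive = meets just one of the two conditions; inactive = meets neither condition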;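 also: plate controls were neutral control median for no effect and positive control median for full effect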
# 3T3 cytotox: kills mouse NIH/3T3 fibroblasts | actives 14% (n = 5,600) | NIH/3T3 viability, CellTiter-Glo ATP luminescence, 90 h | cytotoxicity (signal decrease), % at 8.35 µM | shares compounds with T cruzi growth-1;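 active = mean signal decrease across replicates above about 35% based on untreated-well scatter, with enough replicates individually passing, limit read from the data; inconclusive = no rule stated though some were filed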;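 also: 0% = median of neutral control wells and 100% = median of positive control wells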
# NIH3T3 tox 2: kills mouse NIH/3T3 fibroblasts; actives 56% (n = 5,600); shares compounds with T cruzi growth-1; AID 651744; NIH/3T3 viability, CellTiter-Glo ATP luminescence, 90 h; inhibition, % at 24.9 µM;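 active = mean loss of cell viability signal at or above a set limit, and enough replicates individually reaching it; inconclusive = meets only the mean limit or only the replicate share; inactive = meets neither condition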;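 also: 0% = median of neutral control wells and 100% = median of positive control wells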
# * marks the source's active call; other numbers are inactive results; ? = inconclusive; nt = no result shown.
SMILES,Pf Dd2 growth,IDH1 mut inh,T cruzi growth-1,GASC1 inh,T cruzi growth-2,T cruzi growth-3,3T3 cytotox,NIH3T3 tox 2
CN(C)CCCN1C(=O)C(=O)C(C(=O)c2ccco2)C1c1cccc([N+](=O)[O-])c1 (stereo not given),nt,0.8,nt,nt,nt,nt,nt,nt
O=C(Nc1ccccc1F)N1CCCCN2[C@@H](CO)[C@H](c3ccc(-c4cccnc4)cc3)[C@@H]2C1,10.4,nt,101.8*,-0.2,106.1*,40.4,-10.4,33.7*
CC(C)CC#Cc1ccc2c(c1)O[C@@H](CN(C)C(=O)C1CCC1)[C@H](C)CN([C@H](C)CO)S2(=O)=O,-48.9,nt,?,-0.5,102.3*,79.8,-19.6,101.1*
N#C[C@@H]1[C@H](c2ccc(-c3ccccc3)cc2)[C@@H](CO)N1C(=O)Cc1ccccc1,-19.1,nt,100.9*,-1.7,107.6*,51.0,21.5,53.0*
Cc1ccc(S(=O)(=O)N(C)C[C@H]2OCCCC[C@@H](C)Oc3ccc(NC(=O)C4CCCCC4)cc3C(=O)N([C@@H](C)CO)C[C@@H]2C)cc1,-75.9,nt,40.5,-0.4,nt,nt,nt,nt
O=C(C[C@@H]1CC[C@H]2[C@@H](COC[C@@H](O)CN2Cc2ccc3c(c2)OCO3)O1)Nc1ccc(-c2ccccc2)cc1,-0.1,nt,103.3*,1.5,95.5*,102.7*,-13.6,94.4*
C[C@@H]1CCCCO[C@H](CN(C)S(=O)(=O)c2ccc(F)cc2)[C@H](C)CN([C@@H](C)CO)C(=O)c2cc(NC(=O)c3ccccc3)ccc2O1,-54.1,nt,nt,-1.0,nt,nt,nt,nt
COc1ccc(NC(=O)Nc2ccc3c(c2)C(=O)N([C@@H](C)CO)C[C@@H](C)[C@H](CN(C)C(=O)Nc2ccc(C(F)(F)F)cc2)OCCCC[C@H](C)O3)cc1,-11.3,nt,?,0.7,103.1*,99.8*,4.4,18.9
O=C(NCCCN1CCOCC1)[C@H]1[C@H](CO)[C@H]2Cn3c(ccc(C4=CCCCC4)c3=O)[C@@H]1N2,nt,nt,32.5,-3.3,nt,nt,nt,nt
CCn1c(SCC(=O)Nc2cc(C(F)(F)F)ccc2Cl)nnc1-c1ccccc1F,nt,0.1,nt,nt,nt,nt,nt,nt
COc1ccc(CCNS(=O)(=O)c2cc([N+](=O)[O-])ccc2C)cc1OC,nt,-0.3,nt,nt,nt,nt,nt,nt
COCCN(C[C@@H]1N[C@@H](CO)[C@H]1c1ccc(-c2cccc(F)c2)cc1)C(C)=O,8.0,nt,?,0.9,27.4,-2.9,-12.1,13.7
C[C@H]1CN([C@@H](C)CO)C(=O)c2cccc(NC(=O)C3CC3)c2O[C@@H]1CN(C)Cc1ccc(C(=O)Nc2ccccc2N)cc1,-53.6,0.4,91.1,0.6,nt,nt,nt,nt
C[C@H]1CN([C@@H](C)CO)S(=O)(=O)c2ccc(C#CCN(C)C)cc2O[C@@H]1CN(C)C(=O)C1CC1,-8.0,3.5,110.5*,-0.6,108.7*,99.1*,5.2,5.1
CS(=O)(=O)N(CC(=O)NC1CC1)c1ccccc1,nt,0.5,nt,nt,nt,nt,nt,nt
Cn1c(SCC(=O)Nc2ccc(Cl)cc2)nnc1-c1ccc(Br)cc1,nt,0.3,nt,nt,nt,nt,nt,nt
COC(=O)c1ccccc1NC(=O)CSc1nc(-c2ccccc2)cc(=O)[nH]1,nt,0.0,nt,nt,nt,nt,nt,nt
C[C@@H]1CN([C@H](C)CO)C(=O)c2cccc(NC(=O)Nc3ccc(F)cc3)c2O[C@@H]1CN(C)Cc1ccc(-c2ccccc2)cc1,-33.9,nt,?,-2.4,105.4*,75.4,32.4,71.2*
Cc1cnn(CCCNC(=O)NC23CC4CC(CC(C4)C2)C3)c1,nt,0.7,nt,nt,nt,nt,nt,nt
COCC#Cc1ccc([C@H]2[C@@H](CO)N3CCCCN(S(=O)(=O)c4cccc(OC)c4)C[C@@H]23)cc1,-9.7,nt,15.8,-1.1,nt,nt,nt,nt
C[C@@H]1CN([C@@H](C)CO)C(=O)c2cc(C#CC3CCCCC3)cnc2O[C@H]1CN(C)S(=O)(=O)c1ccc(F)cc1,-39.0,8.0,100.5*,12.1,105.0*,97.8*,20.6,99.0*
COc1ccc(CN(C)C[C@@H]2OCCCC[C@@H](C)Oc3ccc(NC(=O)Nc4ccc5c(c4)OCO5)cc3C(=O)N([C@@H](C)CO)C[C@@H]2C)cc1,-9.4,1.7,?,0.1,107.9*,97.7*,11.6,53.4*
O=C(Nc1ccccc1F)N1CCCCN2[C@@H](CO)[C@H](c3ccc(C#Cc4cccnc4)cc3)[C@@H]2C1,-77.2,nt,122.3*,-0.1,106.2*,38.7,24.3,38.4*
N#C[C@H]1[C@@H](c2ccc(C3=CCCCC3)cc2)[C@@H](CO)N1C(=O)NC1CCCC1,-41.2,nt,nt,2.6,nt,nt,nt,nt
C[C@@H]1CN([C@@H](C)CO)C(=O)c2cc(NC(=O)Nc3ccccc3)ccc2O[C@@H](C)CCCCO[C@H]1CN(C)Cc1ccc(Cl)c(Cl)c1,-74.6,-0.3,69.1,5.6,nt,nt,nt,nt
SMILES,Pf Dd2 growth,IDH1 mut inh,T cruzi growth-1,GASC1 inh,T cruzi growth-2,T cruzi growth-3,3T3 cytotox,NIH3T3 tox 2
CC(C)CC#Cc1ccc([C@@H]2[C@@H](CO)N3CCCCN(C(=O)Nc4ccccc4)C[C@H]23)cc1,-31.1,nt,?,-0.4,94.3,84.5,59.2*,106.4*
C[C@@H]1CN([C@H](C)CO)S(=O)(=O)c2ccc(C#Cc3ccccc3)cc2O[C@H]1CN(C)C(=O)Cc1ccccn1,?,-0.2,?,-0.3,100.0*,24.3,24.1,84.8*
Cc1ccccc1-n1nnnc1SCC(=O)Nc1cccc(Cl)c1Cl,nt,-0.2,nt,nt,nt,nt,nt,nt
C[C@H](CO)N1C[C@H](C)[C@@H](CN(C)Cc2ccc(C(=O)Nc3ccccc3N)cc2)Oc2ccc(NC(=O)Nc3ccc(F)cc3)cc2C1=O,?,nt,37.6,-0.1,nt,nt,nt,nt
C[C@@H]1CN([C@@H](C)CO)S(=O)(=O)c2ccc(/C=C/c3ccccc3)cc2O[C@H]1CN(C)C(=O)c1ccccc1,-78.0,0.6,126.6*,-1.2,110.0*,73.6,55.4*,85.0*
C[C@H](CO)N1C[C@H](C)[C@@H](CN(C)S(=O)(=O)c2cccc(F)c2)Oc2ncc(C#CC3CCCC3)cc2C1=O,-71.8,-4.4,118.7*,2.3,103.8*,88.0,6.3,97.8*
COC(=O)c1ccc(C(=O)OC)c(NC(=O)COc2cc(C)c(C)cc2C)c1,nt,0.2,nt,nt,nt,nt,nt,nt
